Experimental data taken from ChEMBL document CHEMBL2440021, “Discovery of β2 Adrenergic Receptor Ligands Using Biosensor Fragment Screening of Tagged Wild-Type Receptor” (ACS Med Chem Lett, 2013).
The source made the active and inactive calls. The calls are words filed in the database; no cut-off is given here.

Columns and labels:
[1] = target: T1, Beta-2 adrenergic receptor (Homo sapiens, UniProt P07550); assay: Binding affinity to N-terminal FLAG-tagged C-terminal His-10-tagged human beta2 adrenoceptor expressed in insect Sf9 cells by surface plasmon resonance analysis in presence of maltose neopentyl glycol
In short: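 Same NTA chip capture of His-10-tagged purified receptor as the primary SPR screen, but the binding run was done in MNG detergent. KD by SPR.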
Target sequence in this assay (P07550 whole entry): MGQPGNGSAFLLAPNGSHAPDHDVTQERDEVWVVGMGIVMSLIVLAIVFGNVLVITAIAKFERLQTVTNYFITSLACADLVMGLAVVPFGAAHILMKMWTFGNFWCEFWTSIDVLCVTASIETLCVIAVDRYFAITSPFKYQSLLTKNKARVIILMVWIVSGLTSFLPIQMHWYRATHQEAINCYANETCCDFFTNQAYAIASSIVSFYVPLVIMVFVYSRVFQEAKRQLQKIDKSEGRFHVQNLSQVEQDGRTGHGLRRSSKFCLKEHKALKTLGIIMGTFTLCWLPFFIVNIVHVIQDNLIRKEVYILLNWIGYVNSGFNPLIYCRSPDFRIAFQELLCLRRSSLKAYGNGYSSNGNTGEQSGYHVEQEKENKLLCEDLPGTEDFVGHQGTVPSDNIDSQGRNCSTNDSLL

[2] = target: T1, Beta-2 adrenergic receptor; assay: Binding affinity to N-terminal FLAG-tagged C-terminal His-10-tagged human beta2 adrenoceptor expressed in insect Sf9 cells by surface plasmon resonance analysis
Target sequence in this assay (P07550 whole entry): as above

[3] = target: Vasopressin V2 receptor (Homo sapiens) (UniProt P30518); assay: Antagonist activity at AVPR2 (unknown origin) assessed as inhibition of [Arg8]-Vasopressin induced beta arrestin recruitment at 10 uM; format: functional
Sequence of Vasopressin V2 receptor (Homo sapiens) (P30518 whole entry): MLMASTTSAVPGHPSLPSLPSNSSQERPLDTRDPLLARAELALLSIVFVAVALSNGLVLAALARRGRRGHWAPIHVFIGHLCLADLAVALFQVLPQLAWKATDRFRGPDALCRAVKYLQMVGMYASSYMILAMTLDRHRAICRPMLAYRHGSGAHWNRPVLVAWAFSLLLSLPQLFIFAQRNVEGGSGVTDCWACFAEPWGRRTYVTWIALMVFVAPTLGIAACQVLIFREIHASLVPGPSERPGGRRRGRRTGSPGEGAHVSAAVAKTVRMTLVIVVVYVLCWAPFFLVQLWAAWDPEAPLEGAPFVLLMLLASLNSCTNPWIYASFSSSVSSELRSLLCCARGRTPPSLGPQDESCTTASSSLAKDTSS

[4] = target: Vasopressin V2 receptor (Homo sapiens) (UniProt P30518); assay: Antagonist activity at AVPR2 (unknown origin) assessed as inhibition of [Arg8]-Vasopressin induced cAMP production at 10 to 100 uM; format: functional
[5] = target: T1, Beta-2 adrenergic receptor; assay: Antagonist activity at human beta2 adrenoceptor containing C-terminus of V2 vasopressin receptor expressed in HEK293 cells assessed as inhibition of isoproterenol-induced beta arrestin recruitment at 100 uM after 15 to 18 hrs by luciferase reporter gene assay; format: functional, cell-based
Target sequence in this assay (P07550 whole entry, looked up): as the sequence (P07550 whole entry) above

[6] = target: T1, Beta-2 adrenergic receptor; assay: Antagonist activity at human beta2 adrenoceptor expressed in HEK293 cells assessed as inhibition of isoproterenol-induced cAMP production at 100 uM after 5 mins by luciferase reporter gene assay; format: functional, cell-based
Target sequence in this assay (P07550 whole entry, looked up): as the sequence (P07550 whole entry) above

[7] = target: T1, Beta-2 adrenergic receptor; assay: Binding affinity to N-terminal FLAG-tagged C-terminal His-10-tagged human beta2 adrenoceptor expressed in insect Sf9 cells by surface plasmon resonance analysis in presence of dodecyl maltoside
Target sequence in this assay (P07550 whole entry, looked up): as the sequence (P07550 whole entry) above

[8] = target: Vasopressin V2 receptor (Homo sapiens) (UniProt P30518); assay: Agonist activity at AVPR2 (unknown origin) assessed as stimulation of beta arrestin recruitment; format: functional
[9] = target: T1, Beta-2 adrenergic receptor; assay: Agonist activity at human beta2 adrenoceptor expressed in HEK293 cells assessed as stimulation of cAMP production after 5 mins by luciferase reporter gene assay; format: functional, cell-based
Target sequence in this assay (P07550 whole entry, looked up): as the sequence (P07550 whole entry) above

[10] = target: Beta-1 adrenergic receptor (Homo sapiens) (UniProt P08588); assay: Displacement of [125I]-Cyanopindolol from human beta1 adrenoceptor expressed in HEK293 cells after 90 mins by gamma counting analysis; format: cell-based
Sequence of Beta-1 adrenergic receptor (Homo sapiens) (P08588 whole entry, looked up): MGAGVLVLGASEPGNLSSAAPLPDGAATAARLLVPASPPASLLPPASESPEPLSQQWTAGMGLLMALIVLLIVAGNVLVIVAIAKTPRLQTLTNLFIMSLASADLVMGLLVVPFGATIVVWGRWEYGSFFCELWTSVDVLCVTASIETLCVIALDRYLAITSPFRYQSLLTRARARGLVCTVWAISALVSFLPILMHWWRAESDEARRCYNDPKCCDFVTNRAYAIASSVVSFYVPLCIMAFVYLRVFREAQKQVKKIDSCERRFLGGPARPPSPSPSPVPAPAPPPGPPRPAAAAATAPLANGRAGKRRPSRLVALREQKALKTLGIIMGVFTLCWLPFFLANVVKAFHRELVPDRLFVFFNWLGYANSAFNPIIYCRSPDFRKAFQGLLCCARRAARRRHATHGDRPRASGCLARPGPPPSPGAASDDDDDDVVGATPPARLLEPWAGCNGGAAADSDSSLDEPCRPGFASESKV

[11] = target: T1, Beta-2 adrenergic receptor; assay: Displacement of [125I]-Cyanopindolol from human beta2 adrenoceptor expressed in HEK293 cells after 90 mins by gamma counting analysis; format: cell-based
Target sequence in this assay (P07550 whole entry, looked up): as the sequence (P07550 whole entry) above

[12] = target: Vasopressin V2 receptor (Homo sapiens) (UniProt P30518); assay: Agonist activity at AVPR2 (unknown origin) assessed as stimulation of cAMP production; format: functional
[13] = target: T1, Beta-2 adrenergic receptor; assay: Agonist activity at human beta2 adrenoceptor containing C-terminus of V2 vasopressin receptor expressed in HEK293 cells assessed as stimulation of beta arrestin recruitment after 15 to 18 hrs by luciferase reporter gene assay; format: functional, cell-based
Target sequence in this assay (P07550 whole entry, looked up): as the sequence (P07550 whole entry) above

[14] = target: T1, Beta-2 adrenergic receptor; conditions: Sf9
[15] = target: T1, Beta-2 adrenergic receptor; assay: Antagonist activity at human beta2 adrenoceptor containing C-terminus of V2 vasopressin receptor expressed in HEK293 cells assessed as inhibition of isoproterenol-induced beta arrestin recruitment at 10 uM after 15 to 18 hrs by luciferase reporter gene assay; format: functional, cell-based
[16] = target: T1, Beta-2 adrenergic receptor; assay: Antagonist activity at human beta2 adrenoceptor expressed in HEK293 cells assessed as inhibition of isoproterenol-induced cAMP production at 10 uM after 5 mins by luciferase reporter gene assay; format: functional, cell-based

Structure (SMILES) | Kd ([1]; read-out: Kd) | Kd [2] | inhibition [3] | inhibition [4] | Activity [8] | Activity [12] | other results
c1cc(N2CCNCC2)ccn1 | 142000 nM |  |  |  |  |  | 
c1ccc2c(N3CCNCC3)ccnc2c1 | 348 nM |  |  |  |  |  | 
c1ccc2c(C3CCNCC3)c[nH]c2c1 |  | 22200 nM | inactive | inactive | inactive | inactive | inhibition [5]: Active; inhibition [6]: Active; Activity [7]: Active; Activity [9]: inactive; Kic [10]: 9.9 µM; Kic [11]: 14.1 µM; Activity [13]: inactive
Cc1cc(N2CCNCC2)c2ccccc2n1 | 72.5 nM | 93.4 nM | inactive | inactive | inactive | inactive | 
Cc1ccc2nc(C(F)(F)F)cc(N3CCC(F)(F)CC3)c2c1 | 67100 nM |  |  |  |  |  | 
Clc1cncc(Cl)c1N1CCNCC1 |  | 3500 nM | inactive | inactive | inactive | inactive | inhibition [5]: Active; inhibition [6]: Active; Activity [7]: Active; Activity [9]: inactive; Kic [10]: 12.9 µM; Kic [11]: 15 µM; Activity [13]: inactive
Clc1ccc2c(N3CCNCC3)ccnc2c1 | 76.5 nM | 82.5 nM | inactive | inactive | inactive | inactive | Activity [7]: Active; Ka [14]: 6.62 ×10⁵ /M/s; inhibition [15]: Active; Activity [9]: inactive; Kic [10]: 0.152 µM; Kic [11]: 0.191 µM; inhibition [16]: Active; Activity [13]: inactive
Cc1ccc2nc(C(F)(F)F)cc(N3CCN(C)CC3)c2c1 | 1800 nM |  |  |  |  |  | 
FC(F)(F)c1cc(N2CCNCC2)c2ccccc2n1 | 84.2 nM |  |  |  |  |  | 
FC(F)(F)c1ccc2c(N3CCNCC3)ccnc2c1 | 8000 nM |  |  |  |  |  | 
Cc1ccc2nc(C(F)(F)F)cc(N3CCOCC3)c2c1 |  |  |  |  |  |  | Kd ([1]; sf9): Not Active
